Laboratory results from paper PMC9638899 (Nucleic Acids Research, 2022).
Values joined by “and” are separate entries in the source; they are usually repeats but may differ in a detail not shown here. Equal values may be shown once.

Columns and labels:
[1] = test system: Sis0455 E17/E37 glycine substitution; experiment: cA4 cleavage activity assay, LC ESI-MS, Sis0455 E17/E37 glycine substitution; type: biochemical, Sulfolobus islandicus; conditions: 40 μM cA4, 2 μM enzyme, 70°C, one hour, E17/E37 substituted by glycine
Summary of the method: (§1)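 Each 50 μl reaction held 40 μM cA4 and 2 μM His-tagged Sis0455 variant (E. coli-expressed) in 20 mM Tris pH 8.0, 100 mM NaCl, 1 mM EDTA, for 1 h at 70°C. A no-enzyme control was included. Reactions were stopped at 4°C, phenol-extracted, dried and taken up in 8.6 mM TEA pH 8.3. Products were separated on C18 reverse-phase UPLC (TEA/acetonitrile gradient, 30°C) and read by negative-ion ESI-MS. Runs were at least duplicates.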

Sis0455 Q130G/Y133G [2] = experiment: cA4 cleavage activity assay, LC ESI-MS, Sis0455 Q130G/Y133G; type: biochemical, Sulfolobus islandicus; conditions: 40 μM cA4, 2 μM enzyme, 70°C, one hour
Summary of the method: as §1

Sis0455 E41G/R134G = experiment: ITC binding of cA4 to Sis0455 E41G/R134G; design: species or system Sulfolobus islandicus; conditions: 25°C, E41G/R134G mutant
Summary of the method: (§2)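 His-tagged Sis0455 mutants (site-directed) were expressed in E. coli BL21 pRARE and purified. Protein and cA4 were dialysed into 50 mM HEPES pH 8.0, 300 mM KCl. cA4 (~50 or 100 μM, syringe) was titrated into protein (~5 or 10 μM) at 25°C: one 0.4 μl injection, then 19 × 2 μl, 150 s apart, 750 rpm. cA4-into-buffer controls were run. Normalised heats were fitted to a single-site model.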

Sis0455 N138G [3] = experiment: cA4 cleavage activity assay, LC ESI-MS, Sis0455 N138G; type: biochemical, Sulfolobus islandicus; conditions: 40 μM cA4, 2 μM enzyme, 70°C, one hour
Summary of the method: as §1

Sis0455 T10G [4] = experiment: cA4 cleavage activity assay, LC ESI-MS, Sis0455 T10 glycine substitution; type: biochemical, Sulfolobus islandicus; conditions: 40 μM cA4, 2 μM enzyme, 70°C, one hour, T10 substituted by glycine
Summary of the method: as §1

Sis0455-R105G [5] = experiment: cA4 cleavage activity assay, LC ESI-MS, Sis0455-R105G; type: biochemical, Sulfolobus islandicus; conditions: 40 μM cA4, 2 μM enzyme, 70°C, one hour
Summary of the method: as §1

Sis0455-S11G = experiment: ITC binding of cA4 to Sis0455-S11G; design: species or system Sulfolobus islandicus
Sis0455-K106G [6] = experiment: ITC binding of cA4 to Sis0455-K106G; design: species or system Sulfolobus islandicus; conditions: 25°C, K106G mutant
Summary of the method: as §2

Sis0455-R105G [7] = experiment: ITC binding of cA4 to Sis0455-R105G; design: species or system Sulfolobus islandicus; conditions: 25°C, R105G mutant
Summary of the method: as §2

Sis0455 D75G = experiment: ITC binding of cA4 to Sis0455 D75G; design: species or system Sulfolobus islandicus; conditions: 25°C, D75G mutant
Summary of the method: as §2

Sis0455 E17G/T37G = experiment: ITC binding of cA4 to Sis0455 E17G/T37G; design: species or system Sulfolobus islandicus; conditions: 25°C, E17G/T37G mutant
Summary of the method: as §2

Sis0455 T10G [8] = experiment: ITC binding of cA4 to Sis0455 T10G; design: species or system Sulfolobus islandicus; conditions: 25°C, T10G mutant
Summary of the method: as §2

Sis0455-E41G/R134G = experiment: cA4 cleavage activity assay, LC ESI-MS, Sis0455-E41G/R134G; type: biochemical, Sulfolobus islandicus; conditions: 40 μM cA4, 2 μM enzyme, 70°C, one hour
Summary of the method: as §1

SisCsx1 [9] = experiment: Binding of cA4 to SisCsx1; design: species or system Sulfolobus islandicus; conditions: SisCsx1 versus Sis0455
Sis0811 [10] = experiment: Binding of cA4 to Sis0811; design: species or system Sulfolobus islandicus; conditions: Sis0811 versus SisCsx1
Sis0455 [11] = experiment: cA4 cleavage activity assay and time course, LC ESI-MS, Sis0455; type: biochemical, Sulfolobus islandicus; conditions: time course, 40 μM cA4, 2 μM enzyme, 70°C
Sis0811 [12] = experiment: cA4 cleavage time course, LC ESI-MS, Sis0811; type: biochemical, Sulfolobus islandicus; conditions: 70°C
Sis0455-K106G [13] = experiment: cA4 cleavage activity assay, LC ESI-MS, Sis0455-K106G; type: biochemical, Sulfolobus islandicus; conditions: 40 μM cA4, 2 μM enzyme, 70°C, one hour
Summary of the method: as §1

Sis0455 Q130G/Y133G [14] = experiment: ITC binding of cA4 to Sis0455 Q130G/Y133G; design: species or system Sulfolobus islandicus; conditions: 25°C, Q130G/Y133G mutant
Summary of the method: as §2

Sis0455 N138G [15] = experiment: ITC binding of cA4 to Sis0455 N138G; design: species or system Sulfolobus islandicus; conditions: 25°C, N138G mutant
Summary of the method: as §2

Sis0455 [16] = experiment: ITC binding of cA4 to Sis0455 wild type; design: species or system Sulfolobus islandicus
SisCsx1 [17] = conditions: cited from earlier work
Sso2081 = Sso2081 versus Sso1393; cited from earlier work

## Cyclic tetraadenylate [cA4]
[1]
  cA4 cleavage activity: did not affect catalysis
Sis0455 Q130G/Y133G [2]
  cA4 cleavage activity: did not affect catalysis
Sis0455 E41G/R134G
  Kd: 1.9 nM
Sis0455 N138G [3]
  cA4 cleavage activity: did not affect catalysis
Sis0455 T10G [4]
  cA4 cleavage activity: did not affect catalysis
Sis0455-R105G [5]
  cA4 cleavage activity: abrogated the nuclease activity
Sis0455-S11G; ITC, 25°C, S11G variant
  Kd: 19.5 nM
Sis0455-S11G; S11G variant versus wild type Sis0455
  decrease in the binding affinity: ~10 fold
Sis0455-K106G [6]
  Kd: 4100 nM
Sis0455-R105G [7]
  cA4 binding: abolished cA4 binding
Sis0455 D75G
  cA4 binding: abolished cA4 binding
Sis0455 E17G/T37G
  Kd: 3.5 nM
Sis0455 T10G [8]
  Kd: 35.3 nM
Sis0455-E41G/R134G
  cA4 cleavage activity: showed cA4 as major specie
SisCsx1 [9]
  affinity for cA4 lower than Sis0455: 10 fold
Sis0811 [10]
  affinity higher than that of SisCsx1: 2 fold
Sis0455 [11]
  time to fully degrade cA4 producing 100% P1 product: 50 min
Sis0811 [12]; Sis0811
  time to cleave the second phosphodiester bond converting all the linear product in the P1 dinucleotide: 30 min
  time to fully degrade cA4 producing 100% P1 product: 50 min
Sis0811 [12]; Sis0811, first phosphodiester
  time to convert almost 100% of the cyclic molecule in the P3 linear product: 20 min
Sis0455-K106G [13]
  cA4 cleavage activity: abolished the cleavage activity
Sis0455 Q130G/Y133G [14]
  Kd: 2600 nM
Sis0455 N138G [15]
  Kd: 10.5 nM
Sis0455 [16]; ITC, 25°C, wild type Sis0455
  Kd: 2.2 nM and 2 nM
Sis0455 [16]; Sis0455 versus Sis0811 (ref 37)
  higher affinity for cA4 of Sis0455 than Sis0811: 5 fold
SisCsx1 [17]
  Kd: 20 nM
Sso2081
  cA4 processing faster than Sso1393: 10 fold
